# NR2E3 ag-1: agonists of human NR2E3 nuclear receptor; Q9Y5X4; CHO-S Gal4-NCOR/VP16-NR2E3 two-hybrid, luciferase; inhibition of corepressor binding, % at 3.98 µM; 360,000 tested, 0.35% active; AID 602229;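 active = inhibition above the mean of all tested compounds plus 3 SD, cut at about 70% in these data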;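 note: 0% = DMSO with NR2E3 transfected cells and 100% = cells lacking NR2E3 construct; higher means lower luciferase signal from less NR2E3 corepressor binding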
# Target sequence (Q9Y5X4 whole entry, looked up, the tested form may be a part): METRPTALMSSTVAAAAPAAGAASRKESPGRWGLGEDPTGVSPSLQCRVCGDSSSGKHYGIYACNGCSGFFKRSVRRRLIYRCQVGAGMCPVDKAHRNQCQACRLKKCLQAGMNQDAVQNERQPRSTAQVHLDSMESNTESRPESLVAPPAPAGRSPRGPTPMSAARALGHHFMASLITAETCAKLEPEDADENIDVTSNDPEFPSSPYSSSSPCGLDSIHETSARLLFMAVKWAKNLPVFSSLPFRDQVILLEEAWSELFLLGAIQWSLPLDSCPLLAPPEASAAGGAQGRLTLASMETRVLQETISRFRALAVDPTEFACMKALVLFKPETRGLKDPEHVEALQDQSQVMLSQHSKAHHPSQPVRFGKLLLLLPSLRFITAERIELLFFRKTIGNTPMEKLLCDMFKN
# NadD inh: NadD (S. aureus) enzyme inhibition. 360,000 tested, 0.78% active. inhibition, % at 20 µM. purified NadD enzyme, colorimetric absorbance read-out; in the data active = inhibition above about 26%
# bovine MsrA act: activators of bovine methionine sulfoxide reductase A; purified bovine MsrA, absorbance read-out; activation, % at 10.6 µM; 360,000 tested, 0.3% active; in the data active = activation above about 7.5%;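 note: 0% = vehicle and 100% = reference activator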
# MsrA inh: inhibitors of bovine MsrA. purified bovine MsrA, absorbance read-out. inhibition, % at 15.5 µM. 360,000 tested, 0.75% active. AID 651718; in the data active = inhibition above about 4.5%;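 note: 0% = vehicle wells with enzyme and 100% = reference inhibitor wells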
# GalR3 antagonist: antagonists of human GalR3. O60755. HEK293 GalR3-CNG cAMP membrane potential fluorescence; galR3 body fused to GalR1 C-terminus. inhibition, % at 3 µM. 360,000 tested, 0.44% active. AID 651719;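 active = inhibition above the screen-wide average plus 3 SD, cut at about 13% in these data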;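 note: forskolin and galanin both at EC90 stimulate the cells; cAMP rise reported by CNG channel membrane potential dye signal; 0% = forskolin plus galanin with DMSO and 100% = forskolin alone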
# Target sequence (O60755 1-299 limits assumed): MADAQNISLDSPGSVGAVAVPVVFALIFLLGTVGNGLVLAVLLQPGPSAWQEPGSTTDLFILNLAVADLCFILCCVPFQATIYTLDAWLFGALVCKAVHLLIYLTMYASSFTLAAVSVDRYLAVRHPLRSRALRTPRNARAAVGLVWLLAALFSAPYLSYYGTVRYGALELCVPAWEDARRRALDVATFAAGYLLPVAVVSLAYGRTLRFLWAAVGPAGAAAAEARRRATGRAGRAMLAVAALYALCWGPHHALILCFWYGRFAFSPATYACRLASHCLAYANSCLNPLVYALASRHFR
# NR2E3 ag-2: agonists of human nuclear receptor NR2E3; GST-NR2E3/biotin-RetCOR TR-FRET, 1536-well; 320,000 tested, 0.12% active; AID 2300; Q9Y5X4; inhibition of corepressor binding, % at 4.78 µM;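 active = percent inhibition above the cutoff of mean plus 3 SD of all tested compounds, set per screening campaign, cut at about 20% in these data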;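 note: 0% = DMSO wells and 100% = biotin wells as full block of FRET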
#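 Test system: GST-NR2E3 and biotin-RetCOR proteins | Quantity: 1.35 nM GST-tagged NR2E3 final | Medium: Tris pH 7.5 | Also added: 7 nM biotin-RetCOR | Dosing: Compound at 4.8 µM, single dose | Timing: 5 h at 4 °C | Detection: Time-resolved FRET | Read-out basis: Percent inhibition | Benchmarks: Biotin wells as high control, 0.6% DMSO wells as low control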
# NR2E3 ag conf: confirmation of human NR2E3 agonists. shares compounds with NR2E3 ag-1. CHO-S mammalian two-hybrid NR2E3-NCOR, luciferase luminescence. 2,300 tested, 51% active. inhibition, % at 3.98 µM;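 active = average inhibition above a cutoff equal to the mean inhibition of all tested compounds plus one SD, cut at about 70% in these data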;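 note: 0% = DMSO in NR2E3 cells and 100% = DMSO in cells lacking NR2E3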
# VP16 counter: counter-screen for NR2E3 agonists: GAL4-VP16 reporter inhibitors; shares compounds with NR2E3 ag-1; CHO-S GAL4-VP16 luciferase reporter, luminescence; inhibition, % at 3.98 µM; 2,300 tested, 29% active; AID 624379;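 active = mean inhibition above a cutoff equal to the average over all tested compounds plus one standard deviation, cut at about 70% in these data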;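 note: luciferase from a UAS reporter driven by GAL4-VP16 transactivation; 0% = DMSO with VP16-transfected cells and 100% = DMSO with cells lacking VP16; higher means less reporter light so more repression of VP16 activity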
# * = called active by the depositor; · = no result shown. A selection: hits, their analogues and other compounds. The true share with any hit is near 2.5%.
SMILES,NR2E3 ag-1,NadD inh,bovine MsrA act,MsrA inh,GalR3 antagonist,NR2E3 ag-2,NR2E3 ag conf,VP16 counter
COc1cccc(C(c2c(N)n(C)c(=O)n(C)c2=O)C(C)[N+](=O)[O-])c1 (stereo unspecified),5.2,-0.7,-2.0,-0.3,4.8,0.6,·,·
CC(C)Sc1ccc([N+](=O)[O-])cc1C(=O)Nc1ccncc1,-17.1,-4.6,-3.5,2.2,-0.8,5.7,·,·
Cc1ccc(C(=O)N/N=C\c2cccnc2)s1,-62.9,-1.4,-1.6,1.6,-1.8,-5.9,·,·
O=C1c2cccc3c(O)ccc(c23)C(=O)N1Cc1ccccc1,63.7,3.4,-1.6,0.1,-2.9,1.1,81.7*,60.1
O=S(=O)(NCc1ccncc1)c1ccc(F)c(F)c1,31.0,5.4,-1.2,-0.4,-8.7,·,·,·
CCc1c(C)nc(SCC(=O)c2cccs2)c(C#N)c1C,-242.1,-1.1,-2.6,0.4,-2.9,-3.3,·,·
COc1ccccc1Sc1nc(-c2ccccn2)ncc1OC,78.0*,3.6,-1.7,0.2,-1.5,-3.5,44.8,-0.9
CCCc1ccc(Oc2cn[nH]c2-c2ccc(O)c(C)c2O)cc1,48.9,-12.0,-10.6,-0.2,1.6,1.5,61.2,58.2
CCCC(C(=O)NC1CCCC1)N(C(=O)c1snc(C(N)=O)c1N)c1ccc(OCC)cc1 (stereo unspecified),8.5,-1.2,-2.0,-1.0,-8.5,-0.5,·,·
COc1ccc(CNc2ccccn2)c(O)c1,-48.7,-6.8,1.0,0.8,-11.2,·,·,·
O=S(=O)(NCc1nc2ccccc2[nH]1)c1ccccc1,-9.5,-3.6,-4.3,1.1,-3.3,-2.6,·,·
Cc1cccc(NC(=O)CSc2nc3ccccc3c(=O)n2C)c1C,81.3*,4.6,-1.2,-0.6,-5.3,·,90.6*,80.5*
O=C(O)CC1(CC(=O)Nc2cc(C(F)(F)F)cc(C(F)(F)F)c2)CCCCC1,57.9,-1.3,-2.3,0.9,-2.8,-0.6,88.2*,45.1
CCOc1cc(/C=C2\SC(=O)N(CC(=O)Nc3ccccc3F)C2=O)cc([N+](=O)[O-])c1O,-11.3,16.9,-11.7,-0.3,0.6,3.8,·,·
COc1ccc(-c2oc3ccc(-c4ccc(OC)nc4)cc3c2C#CC2(O)CCCCC2)cc1,-6.3,7.6,-0.3,1.7,-1.6,0.4,·,·
COc1ccc(NS(=O)(=O)c2cccc(C(=O)N/N=C/c3cn(-c4ccccc4)nc3-c3ccccc3)c2)cc1,6.0,12.5,-2.2,1.0,-7.2,3.0,·,·
COc1cnc(-c2ccccn2)nc1NC(C)C,67.8,0.0,-2.6,-0.5,-3.4,-1.5,38.2,-23.2
CCOc1ccc(Cl)cc1CNCCNCC(C)O (stereo unspecified),-22.6,0.8,-1.2,0.7,-1.2,-5.2,·,·
CC(C)=NNc1nc2c(c(=O)n(C)c(=O)n2C)n1C,-44.2,-6.7,-4.2,-0.4,3.0,-0.8,·,·
CC(C)Cn1c(N)c(C(=O)CSc2ccc3c(c2)OCCO3)c(=O)n(C)c1=O,59.4,0.9,-3.5,0.5,-4.5,-4.7,92.2*,85.0*
COc1ccc(/C=C/c2cc(C(F)(F)F)[nH]c(=O)n2)cc1OC,53.2,1.0,-4.0,2.9,0.7,4.2,63.6,-3.2
CCCNC(=O)c1ccc(Cl)cc1Cl,-42.8,-2.1,-5.2,0.2,-9.9,-4.6,·,·
COC(=O)c1c(C)oc2ccc(N(C(C)=O)S(=O)(=O)c3ccccc3)cc12,97.9*,-8.3,-10.3,1.6,-7.6,5.4,84.5*,65.1
CS(=O)(=O)N1CCc2cc(S(=O)(=O)Nc3ccc4oc5c(c4c3)CCCC5)ccc21,62.1,-1.4,0.1,0.5,-7.2,-0.3,78.7*,67.5
Cc1ccccc1OCCCCc1c(C)n[nH]c1C,70.7*,-7.4,-4.4,-1.6,-7.1,2.5,91.5*,60.4
SMILES,NR2E3 ag-1,NadD inh,bovine MsrA act,MsrA inh,GalR3 antagonist,NR2E3 ag-2,NR2E3 ag conf,VP16 counter
CC(=O)c1c(C)oc2ccc(NS(=O)(=O)c3ccc(C)cc3)cc12,80.3*,-4.9,-10.8,-1.2,0.1,-3.1,-6.0,25.6
CNC(=S)/N=C/NOCc1ccc(Cl)cc1Cl,57.9,-6.7,-3.9,0.7,-6.0,-1.7,81.7*,43.7
N#C/C(=N\Nc1cccc([N+](=O)[O-])c1)C(=O)c1ccc(Br)cc1,95.4*,14.2,-1.8,2.5,-6.9,-0.9,99.2*,86.2*
COc1cccc(C(=O)c2sc(NC(C)C)nc2N)c1,93.5*,-0.6,-5.6,2.8,-1.6,2.1,94.2*,50.0
COc1ccc(C2=Nn3c(nnc3-c3ccccn3)SC2)cc1OC,1.0,6.3,-3.0,2.7,-1.3,-0.4,·,·
Clc1ccc(CSc2nnc(Cn3cnc4ccccc43)o2)cc1,60.3,-4.4,-4.5,-0.1,33.0*,0.1,79.7*,69.1
CC(C)C[C@H]1CNC(=S)N1C[C@H]1CCCN1C[C@H](Cc1ccc(O)cc1)N1C[C@H](Cc2ccccc2)N(CC2CCCCC2)C1=S,-5.2,8.6,-7.5,1.1,-7.3,·,·,·
Cc1nn(-c2nc3ccccc3[nH]2)c(=O)c2ccccc12,53.1,1.2,-4.8,0.4,-1.4,2.6,64.7,25.2
COc1ccc(/C=C2/CSC/C(=C/c3ccc(OC)c(OC)c3)C2=O)cc1OC,63.7,-9.6,-7.7,2.2,3.5,·,37.9,29.0
Cc1cccc(C)c1NC(=O)c1cn(-c2ccccc2)nc1-c1ccccc1,15.6,3.8,-1.6,1.3,-5.5,-1.7,·,·
Cc1ccc(N(CC(=O)N/N=C/c2cc(C)n(-c3ccccc3)c2C)S(C)(=O)=O)c(C)c1,-15.1,16.4,-6.7,1.2,1.3,-1.6,·,·
CCOC(=O)C1=C(CC)Nc2ccccc2N/C1=N\S(=O)(=O)c1cc(Br)ccc1Br,57.1,1.8,-2.3,0.9,-6.2,·,88.0*,57.6
Cc1ccc(OCC(=O)Nc2ccc3c(c2)C(=O)NC3=O)cc1,10.8,-26.8,-2.2,0.2,-1.2,4.2,·,·
Cc1noc(C)c1S(=O)(=O)Nc1ccc2c(c1)C(=O)N([C@H](C)CO)C[C@H](C)[C@@H](CN(C)S(=O)(=O)c1ccccc1)O2,5.0,-1.9,-7.8,-0.5,-5.7,·,·,·
CCc1ccccc1Nc1nn2c(=O)c3ccc(C(=O)NCc4ccccn4)cc3nc2s1,70.7*,13.9,-2.6,0.7,-9.3,2.5,76.3*,33.8
Cc1ccc(S(=O)(=O)c2cc3c(=O)n4ccccc4nc3n(CC3CCCO3)c2=N)cc1C (stereo unspecified),19.9,6.8,-2.2,-0.1,-1.4,-3.4,·,·
CCc1ccc(C2c3[nH]c4ccccc4c3CCN2C(=O)CN2CCN(CC)CC2)cc1 (stereo unspecified),6.0,4.9,-3.2,-1.2,-4.2,-3.3,·,·
COc1ccc(Br)cc1/C=N/NC(=O)c1ccc(COc2ccc3c(c2)CCC3)o1,-115.1,24.2,-4.0,0.9,2.8,-0.7,·,·
